Screens: PubChem BioAssay, several laboratories
Hits are enriched below; roughly 10% of the tested compounds scored in any of these assays.
PMI act hi M6P = human PMI activators, high substrate, primary screen, biochemical, fluorescence intensity, near-saturating mannose 6-phosphate. coupled PMI enzyme assay, resazurin fluorescence, 20 min; stronger effect = higher value; 1 = untreated enzyme, 0 = substrate-free blank. activation factor at 20 µM. 190,000 tested, 0.34% active. AID 1216, 2008;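 active = activation factor of 2 or more at 20 µM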
Target sequence (P34949 whole entry, looked up): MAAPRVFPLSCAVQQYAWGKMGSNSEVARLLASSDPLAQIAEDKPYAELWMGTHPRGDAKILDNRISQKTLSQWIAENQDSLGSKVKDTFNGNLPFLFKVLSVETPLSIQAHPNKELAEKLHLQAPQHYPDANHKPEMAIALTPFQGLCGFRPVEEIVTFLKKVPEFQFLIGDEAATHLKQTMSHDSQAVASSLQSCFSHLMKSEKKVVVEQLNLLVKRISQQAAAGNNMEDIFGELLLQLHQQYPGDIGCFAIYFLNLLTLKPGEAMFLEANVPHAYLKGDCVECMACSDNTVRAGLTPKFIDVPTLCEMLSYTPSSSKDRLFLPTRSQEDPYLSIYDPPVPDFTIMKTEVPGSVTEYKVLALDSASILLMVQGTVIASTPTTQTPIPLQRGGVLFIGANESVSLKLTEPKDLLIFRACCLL
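Material: human phosphomannose isomerase with PGI, G6PDH, diaphorase coupling enzymes / Reagent: Man-6-P substrate 1.0 mM / Dosing: single compound dose of 20 µM, 1% DMSO final / Incubation: enzyme reaction with compound 20 min at room temperature / Signal: resorufin fluorescence (Ex 544/Em 590 nm) from resazurin via diaphorase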
Diaph act CS = compounds boosting diaphorase resazurin reduction – biochemical, uHTS, resorufin fluorescence, counter-screen for diaphorase-coupled primary assays, primary screen; 190,000 tested, 0.005% active; AID 1229, 2008; Diaphorase/resazurin coupled assay, 16 min; stronger effect = higher value; 1 = vehicle wells, 0 = NADH-free wells; activation factor at 20 µM;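 active = diaphorase activity raised at least twofold by the compound at 20 µM; inactive = activation factor below 2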
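Material: bacterial diaphorase enzyme (C. kluyveri); amount: enzyme 0.07 U/mL final; reagent: NADH substrate 0.114 mM plus resazurin dye 0.1 mM, final; doses: single compound dose of 20 µM, 1% DMSO final; timing: 16 min enzyme reaction, ambient temperature; measured by: fluorescence of resorufin, 544 nm excitation, 590 nm emission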
PMI act = activators of human PMI, primary screen, biochemical, fluorescence intensity, near-Km mannose 6-phosphate; 190,000 tested, 0.005% active; Mannose-6-phosphate isomerase (Homo sapiens), P34949; AID 1214, 2008; purified human PMI, coupled resazurin fluorescence, 20 min; stronger effect = higher value; 1 = vehicle control, 0 substrate-free wells; activation factor at 20 µM;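 active = activation factor of 2 or more at 20 µM, relative to plate controls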
Lmaj promast = Leishmania major promastigote growth inhibition, primary screen | Leishmania major promastigotes, resazurin fluorescence viability | inhibition, % at 10 µM | 200,000 tested, 9% active; in the data active = inhibition above about 50%;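 also: promastigotes grown with compound for 44 hours at 28 °C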
WT yeast gro inh = growth inhibition of WT strain, primary screen, mitochondrial fusion inhibitor project, WT and mutant strains, chemical genetic. mitochondrial fusion phenotypic screen. inhibition, % at 10 µM. 190,000 tested, 2.1% active. AID 1362, 2008; in the data active = inhibition above about 58%; tested in S. cerevisiae
Numbers without * were called inactive; / = not tested or not shown.

SMILES	PMI act hi M6P	Diaph act CS	PMI act	Lmaj promast	WT yeast gro inh
CCSc1ccc2cc(OC)ccc2[n+]1CC	1.8	1.1	0.8	84*	62*
Cc1ccccc1Cn1c(CN2CCc3ccccc3C2)nc2c1c(=O)n(C)c(=O)n2C	1	0.8	1.1	81*	0
CN(C)CCCN(C(=O)c1ccc(Br)s1)c1nc2cc3c(cc2s1)OCO3	1.1	1.1	1.1	75*	55
COc1ccc(/C=C/C(=O)NC(C)(C)C)cc1S(=O)(=O)N1CCOCC1	0.9	0.9	0.9	0	-18
Cc1csc(C2=C(O)CN(CCc3ccccc3)C2=N)n1	1	0.8	1	99*	22
Cc1cc(C)n2c(SCC(=O)N(C)C3CCCCC3)nnc2n1	1	1	1	1	0
O=C(Nc1ccccc1)C1=C[C@@H](C2CCCCC2)C[C@@H](OCCCCO)O1	0.9	0.8	0.8	92*	-12
Cc1cccc2c1N(C(=O)CN1C(=O)c3ccccc3C1=O)C(C)(C)c1ssc(=S)c1-2	1	1	0.9	39	38
CCNc1nc(NC(C)C)nc(ON=C(C)C)n1	1	0.9	0.9	-2	3
CCc1ccc(/C(C)=N\Nc2ccc([N+](=O)[O-])cc2)cc1	0.8	0.8	0.8	2	8
COc1cc(/C=C2\SC(=S)N(CCC(=O)Nc3ccccc3)C2=O)cc(OC)c1OC	0.9	0.9	0.9	9	-6
Cc1ccc(NC(=S)NCCc2ccccc2)c(C)c1	0.9	0.8	0.9	80*	70*
CC1C(C(=O)Nc2ccccc2)CCCC1(C)C(=O)O (centres undefined)	1	1	1	-4	8
Cc1cc(N2CCCC2)ccc1/C=C1\NC(=S)N(C)C1=O	0.5	0.6	0.6	7	35
N#CCCn1cc(C(=O)Nc2ccc([N+](=O)[O-])cc2)c(-c2cccs2)n1	1	0.9	1	-2	-6
CCN1CCN(S(=O)(=O)c2ccc(OC)c(Br)c2)CC1	0.9	0.9	0.9	84*	-2
CC1(C)Cc2ccccc2C(N/N=C/c2ccc(Cl)cc2)=N1	1	0.9	0.9	15	55
COC(=O)c1ccc(NC(=O)CCOc2ccccc2)cc1	1	1	1	8	15
CC(C)NC(=S)N/N=C/C1=CCC2CC1C2(C)C (centres undefined)	1	0.7	1	100*	73*
Cc1ccc(NC(=S)N(CCCN2CCOCC2)Cc2ccccn2)cc1Cl	1	1	1	4	9
CC1CCCCN1S(=O)(=O)c1ccc(N(C(=O)c2cnccn2)C(C(=O)NC2CCCCC2)c2cccs2)cc1 (centres undefined)	0.8	0.8	0.8	14	-3
N#Cc1c(NC(=O)CSc2nc(N)cc(=O)[nH]2)sc2c1CCCC2	0.9	0.8	0.8	-3	-1
CCOC(=O)c1c(-c2ccc(C)o2)csc1NC(=S)NC(=O)c1cccs1	0.7	0.7	0.8	75*	20
CCOC(=O)c1[nH]ncc1CN1CCCC(C(=O)c2cccc(OC(C)C)c2)C1 (centres undefined)	1	0.9	0.9	3	3
O=C1CC(/C=C/c2ccncc2)=Nc2ccccc2N1	2.1*	0.9	1.7	65*	-10
SMILES	PMI act hi M6P	Diaph act CS	PMI act	Lmaj promast	WT yeast gro inh
Cc1cc(NC(=O)Nc2cccc([N+](=O)[O-])c2)no1	0.9	0.9	0.9	5	-9
O=C1C(NS(=O)(=O)c2cccs2)=C(N2CCN(c3cccc(Cl)c3)CC2)C(=O)c2ccccc21	1.6	0.6	1.2	99*	/
CCn1c(C)cs/c1=N\C(=S)Nc1ccccc1C	1	0.8	0.9	22	62*
Oc1ccccc1/C=N/Nc1nccnc1Cl	1	0.8	0.9	98*	16
CCN(C(=O)COc1cc(=O)n(C)c2ccccc12)c1cccc(Cl)c1	1	0.9	1.1	62*	-4
C=CCn1c(=O)c2ccc(C(=O)NCc3ccccc3)cc2n(Cc2ccc(C)cc2)c1=O	1.2	1.2	1.2	8	-10
